Source: PMC10762718 (RSC Advances, 2024)

tested on: MDA-MB-231 (human breast cancer) cells; assay: MTT cell viability assay, MDA-MB-231; type: cell-based; conditions: MDA-MB-231, 72 h, read-out: Cell viability (%) ±SD
Method in brief: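 MDA-MB-231 cells were grown as a monolayer in DMEM with 10% heat-inactivated FBS and 1% penicillin-streptomycin at 37 °C in humidified CO2, subcultured every third day with trypsin-EDTA, and used before passage 8. Cells were exposed 72 h to 10, 25 and 50 μM. Medium was removed, MTT added for 3 h at 37 °C, formazan dissolved in DMSO and read at 595 nm. Viability is relative to untreated control, triplicates, ±SD. IC50 comes from the viability-versus-concentration plot.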

Structure (SMILES) | viability at 10 µM [%] | viability at 25 µM [%] | viability at 50 µM [%] | viability at 20 µM [%]
CC(=O)OC[C@@H]1O[C@H](n2cc(Cn3ccc4nc(-c5ccc(C)cc5)cc(=O)n43)nn2)[C@@H](OC(C)=O)[C@H](OC(C)=O)[C@@H]1OC(C)=O (stereo in doubt) [Compound 31, (2S,3R,4R,5S,6S)-2-(Acetoxymethyl)-6-(4-((7-oxo-5-(p-tolyl)pyrazolo[1,5-a]pyrimidin-1(7H)-yl)methyl)-1H-1,2,3-triazol-1-yl)tetrahydro-2H-pyran-3,4,5-triyl triacetate] | 81.7 ± 8.36 | 88.5 ± 6.73 | 78.8 ± 10.4 | 
CC(=O)OC[C@H]1O[C@H](n2cc(Cn3ccc4nc(-c5ccc6c(c5)OCO6)cc(=O)n43)nn2)[C@@H](OC(C)=O)[C@@H](OC(C)=O)[C@@H]1OC(C)=O [Compound 48, (2R,3R,4S,5S,6S)-2-(Acetoxymethyl)-6-(4-((5-(benzo[d][1,3]dioxol-5-yl)-7-oxopyrazolo[1,5-a]pyrimidin-1(7H)-yl)methyl)-1H-1,2,3-triazol-1-yl)tetrahydro-2H-pyran-3,4,5-triyl triacetate] | 96.5 ± 4.91 | 93.3 ± 3.6 | 92.9 ± 9.08 | 
CC1=CC(=O)c2ccccc2C1=O [Menadione, menadione, reference compound] |  |  |  | 23.8 ± 5.7
CC(=O)OC[C@@H]1O[C@H](n2cc(Cn3ccc4nc(-c5ccc6c(c5)OCO6)cc(=O)n43)nn2)[C@@H](OC(C)=O)[C@H](OC(C)=O)[C@@H]1OC(C)=O (stereo in doubt) [Compound 39, (2S,3R,4R,5S,6S)-2-(Acetoxymethyl)-6-(4-((5-(benzo[d][1,3]dioxol-5-yl)-7-oxopyrazolo[1,5-a]pyrimidin-1(7H)-yl)methyl)-1H-1,2,3-triazol-1-yl)tetrahydro-2H-pyran-3,4,5-triyl triacetate] | 101 ± 9.67 | 98.25 ± 0.34 | 97.5 ± 1.88 | 
CC(=O)OC[C@@H]1O[C@H](n2cc(Cn3ccc4nc(-c5ccc(F)cc5)cc(=O)n43)nn2)[C@@H](OC(C)=O)[C@H](OC(C)=O)[C@@H]1OC(C)=O (stereo in doubt) [Compound 35, (2S,3R,4R,5S,6S)-2-(Acetoxymethyl)-6-(4-((5-(4-fluorophenyl)-7-oxopyrazolo[1,5-a]pyrimidin-1(7H)-yl)methyl)-1H-1,2,3-triazol-1-yl)tetrahydro-2H-pyran-3,4,5-triyl triacetate] | 82.4 ± 9.97 | 78.6 ± 10.1 | 75.3 ± 6.17 | 
CC(=O)OC[C@@H]1O[C@H](n2cc(Cn3ccc4nc(-c5ccc(C)cc5)cc(=O)n43)nn2)[C@@H](OC(C)=O)[C@H](OC(C)=O)[C@H]1OC(C)=O (stereo in doubt) [Compound 22, (2S,3S,4R,5S,6S)-2-(Acetoxymethyl)-6-(4-((7-oxo-5-(p-tolyl)pyrazolo[1,5-a]pyrimidin-1(7H)-yl)methyl)-1H-1,2,3-triazol-1-yl)tetrahydro-2H-pyran-3,4,5-triyl triacetate] | 92.4 ± 5.38 | 87.5 ± 6.74 | 85.4 ± 4.16 | 
CC(=O)OC[C@H]1O[C@H](n2cc(Cn3ccc4nc(-c5ccc(C(F)(F)F)cc5)cc(=O)n43)nn2)[C@@H](OC(C)=O)[C@@H](OC(C)=O)[C@@H]1OC(C)=O [Compound 45, (2R,3R,4S,5S,6S)-2-(Acetoxymethyl)-6-(4-((7-oxo-5-(4-(trifluoromethyl)phenyl)pyrazolo[1,5-a]pyrimidin-1(7H)-yl)methyl)-1H-1,2,3-triazol-1-yl)tetrahydro-2H-pyran-3,4,5-triyl triacetate] | 96.8 ± 5.85 | 91.1 ± 6 | 87 ± 1.1 | 
CC(=O)OC[C@H]1O[C@H](n2cc(Cn3ccc4nc(-c5ccc(Cl)cc5)cc(=O)n43)nn2)[C@@H](OC(C)=O)[C@@H](OC(C)=O)[C@@H]1OC(C)=O [Compound 43, (2R,3R,4S,5S,6S)-2-(Acetoxymethyl)-6-(4-((5-(4-chlorophenyl)-7-oxopyrazolo[1,5-a]pyrimidin-1(7H)-yl)methyl)-1H-1,2,3-triazol-1-yl)tetrahydro-2H-pyran-3,4,5-triyl triacetate] | 99.5 ± 10.2 | 95.2 ± 10.6 | 71.4 ± 10.5 | 
CC(=O)OC[C@@H]1O[C@H](n2cc(Cn3ccc4nc(-c5ccc(C(C)C)cc5)cc(=O)n43)nn2)[C@@H](OC(C)=O)[C@H](OC(C)=O)[C@@H]1OC(C)=O (stereo in doubt) [Compound 37, (2S,3R,4R,5S,6S)-2-(Acetoxymethyl)-6-(4-((5-(4-isopropylphenyl)-7-oxopyrazolo[1,5-a]pyrimidin-1(7H)-yl)methyl)-1H-1,2,3-triazol-1-yl)tetrahydro-2H-pyran-3,4,5-triyl triacetate] | 85.2 ± 3.5 | 80.5 ± 8.96 | 78.7 ± 2.56 | 
COc1ccc(-c2cc(=O)n3c(ccn3Cc3cn([C@H]4O[C@@H](COC(C)=O)[C@@H](OC(C)=O)[C@@H](OC(C)=O)[C@@H]4OC(C)=O)nn3)n2)cc1 (stereo in doubt) [Compound 32, (2S,3R,4R,5S,6S)-2-(Acetoxymethyl)-6-(4-((5-(4-methoxyphenyl)-7-oxopyrazolo[1,5-a]pyrimidin-1(7H)-yl)methyl)-1H-1,2,3-triazol-1-yl)tetrahydro-2H-pyran-3,4,5-triyl triacetate] | 92.5 ± 9.39 | 86.2 ± 8.63 | 72.5 ± 6.24 | 
CC(=O)OC[C@H]1O[C@H](n2cc(Cn3ccc4nc(-c5ccc(C(C)C)cc5)cc(=O)n43)nn2)[C@@H](OC(C)=O)[C@@H](OC(C)=O)[C@@H]1OC(C)=O [Compound 46, (2R,3R,4S,5S,6S)-2-(Acetoxymethyl)-6-(4-((5-(4-isopropylphenyl)-7-oxopyrazolo[1,5-a]pyrimidin-1(7H)-yl)methyl)-1H-1,2,3-triazol-1-yl)tetrahydro-2H-pyran-3,4,5-triyl triacetate] | 80.6 ± 4.7 | 75.5 ± 4.44 | 83.5 ± 7.27 | 
CC(=O)OC[C@@H]1O[C@H](n2cc(Cn3ccc4nc(-c5ccc(C(C)C)cc5)cc(=O)n43)nn2)[C@@H](OC(C)=O)[C@H](OC(C)=O)[C@H]1OC(C)=O (stereo in doubt) [Compound 28, (2S,3S,4R,5S,6S)-2-(Acetoxymethyl)-6-(4-((5-(4-isopropylphenyl)-7-oxopyrazolo[1,5-a]pyrimidin-1(7H)-yl)methyl)-1H-1,2,3-triazol-1-yl)tetrahydro-2H-pyran-3,4,5-triyl triacetate] | 102 ± 8.51 | 99.1 ± 3.51 | 69.5 ± 17.7 | 
CC(=O)OC[C@H]1O[C@H](n2cc(Cn3ccc4nc(-c5ccc(F)cc5)cc(=O)n43)nn2)[C@@H](OC(C)=O)[C@@H](OC(C)=O)[C@@H]1OC(C)=O [Compound 44, (2R,3R,4S,5S,6S)-2-(Acetoxymethyl)-6-(4-((5-(4-fluorophenyl)-7-oxopyrazolo[1,5-a]pyrimidin-1(7H)-yl)methyl)-1H-1,2,3-triazol-1-yl)tetrahydro-2H-pyran-3,4,5-triyl triacetate] | 98.4 ± 3.62 | 90.1 ± 6.77 | 89.6 ± 6.27 | 
CC(=O)OC[C@@H]1O[C@H](n2cc(Cn3ccc4nc(-c5ccc6ccccc6c5)cc(=O)n43)nn2)[C@@H](OC(C)=O)[C@H](OC(C)=O)[C@H]1OC(C)=O (stereo in doubt) [Compound 29, (2S,3S,4R,5S,6S)-2-(Acetoxymethyl)-6-(4-((5-(naphthalen-2-yl)-7-oxopyrazolo[1,5-a]pyrimidin-1(7H)-yl)methyl)-1H-1,2,3-triazol-1-yl)tetrahydro-2H-pyran-3,4,5-triyl triacetate] | 89.1 ± 4.09 | 81.5 ± 2.58 | 88.4 ± 7.36 | 
CC(=O)OC[C@@H]1O[C@H](n2cc(Cn3ccc4nc(-c5ccc(Cl)cc5)cc(=O)n43)nn2)[C@@H](OC(C)=O)[C@H](OC(C)=O)[C@@H]1OC(C)=O (stereo in doubt) [Compound 34, (2S,3R,4R,5S,6S)-2-(Acetoxymethyl)-6-(4-((5-(4-chlorophenyl)-7-oxopyrazolo[1,5-a]pyrimidin-1(7H)-yl)methyl)-1H-1,2,3-triazol-1-yl)tetrahydro-2H-pyran-3,4,5-triyl triacetate] | 78.5 ± 2.43 | 76.8 ± 2.43 | 73 ± 2.62 | 
CC(=O)OC[C@@H]1O[C@H](n2cc(Cn3ccc4nc(-c5ccc(Cl)cc5)cc(=O)n43)nn2)[C@@H](OC(C)=O)[C@H](OC(C)=O)[C@H]1OC(C)=O (stereo in doubt) [Compound 25, (2S,3S,4R,5S,6S)-2-(Acetoxymethyl)-6-(4-((5-(4-chlorophenyl)-7-oxopyrazolo[1,5-a]pyrimidin-1(7H)-yl)methyl)-1H-1,2,3-triazol-1-yl)tetrahydro-2H-pyran-3,4,5-triyl triacetate] | 98.6 ± 2.25 | 93.2 ± 1.96 | 86.2 ± 9.22 | 
CC(=O)OC[C@@H]1O[C@H](n2cc(Cn3ccc4nc(-c5ccc6ccccc6c5)cc(=O)n43)nn2)[C@@H](OC(C)=O)[C@H](OC(C)=O)[C@@H]1OC(C)=O (stereo in doubt) [Compound 38, (2S,3R,4R,5S,6S)-2-(Acetoxymethyl)-6-(4-((5-(naphthalen-2-yl)-7-oxopyrazolo[1,5-a]pyrimidin-1(7H)-yl)methyl)-1H-1,2,3-triazol-1-yl)tetrahydro-2H-pyran-3,4,5-triyl triacetate] | 92 ± 8.31 | 89.6 ± 9.91 | 67.7 ± 10.8 | 
CC(=O)OC[C@@H]1O[C@H](n2cc(Cn3ccc4nc(-c5ccc(C(F)(F)F)cc5)cc(=O)n43)nn2)[C@@H](OC(C)=O)[C@H](OC(C)=O)[C@H]1OC(C)=O (stereo in doubt) [Compound 27, (2S,3S,4R,5S,6S)-2-(Acetoxymethyl)-6-(4-((7-oxo-5-(4-(trifluoromethyl)phenyl)pyrazolo[1,5-a]pyrimidin-1(7H)-yl)methyl)-1H-1,2,3-triazol-1-yl)tetrahydro-2H-pyran-3,4,5-triyl triacetate] | 93.2 ± 8.51 | 89.8 ± 8.75 | 74.8 ± 7.02 | 
